Assay results from publication PMC12486158 (Analytical biochemistry, 2025).

Legend:
Assay type in all cases: biochemical
Homo sapiens SAMHD1 [1] = target: T1, Homo sapiens SAMHD1 (Homo sapiens, UniProt Q9Y3Z3); assay: Tight-binding inhibition of SAMHD1; settings: read-out: Ki (Morrison equation, tight-binding); 100 nM SAMHD1, 500 μM dTTP (5×KM), eq. 4 & 5
Homo sapiens SAMHD1 [2] = target: T1, Homo sapiens SAMHD1; assay: Lineweaver-Burk plot and mechanism of inhibition of SAMHD1
Summary of the method: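 Same GTP/dATP pre-activation and coupled MESG/PNP/Ppx1/PPase system. Final: 100 nM SAMHD1, 10 μM GTP, 500 nM dATP, 5 mM MgCl2. Reactions started with inhibitor (up to 4 μM) premixed into dTTP stocks of 0.625–10 mM. A360 followed for 20 min. Initial rates shown as a double-reciprocal plot and globally fitted to a competitive-inhibition equation for Kis. Mean ± SD of three independent experiments.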

Homo sapiens SAMHD1 [3] = target: T1, Homo sapiens SAMHD1; assay: Steady-state kinetics of activated SAMHD1 with dTTP; settings: read-out: KM of dTTP; 100 nM SAMHD1 activated with GTP and dATP, dTTP 8.4-500 μM
Summary of the method: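 Recombinant SAMHD1 (HisTrap, then size-exclusion purified) pre-activated stepwise with GTP then dATP, diluted, and mixed with MESG/PNP/Ppx1/PPase coupling cocktail. Final: 100 nM enzyme, 10 μM GTP, 500 nM dATP, 500 μM MESG, […], 10 nM Ppx1 and PPase. Buffer: HEPES pH 8.0, NaCl, MgCl2, TCEP, glycerol. dTTP 8.4–500 μM. A360 over 20 min. Rates corrected for 3 Pi/dTTP. Michaelis-Menten fit. Three independent experiments.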

T1 sequence (Q9Y3Z3 114-626): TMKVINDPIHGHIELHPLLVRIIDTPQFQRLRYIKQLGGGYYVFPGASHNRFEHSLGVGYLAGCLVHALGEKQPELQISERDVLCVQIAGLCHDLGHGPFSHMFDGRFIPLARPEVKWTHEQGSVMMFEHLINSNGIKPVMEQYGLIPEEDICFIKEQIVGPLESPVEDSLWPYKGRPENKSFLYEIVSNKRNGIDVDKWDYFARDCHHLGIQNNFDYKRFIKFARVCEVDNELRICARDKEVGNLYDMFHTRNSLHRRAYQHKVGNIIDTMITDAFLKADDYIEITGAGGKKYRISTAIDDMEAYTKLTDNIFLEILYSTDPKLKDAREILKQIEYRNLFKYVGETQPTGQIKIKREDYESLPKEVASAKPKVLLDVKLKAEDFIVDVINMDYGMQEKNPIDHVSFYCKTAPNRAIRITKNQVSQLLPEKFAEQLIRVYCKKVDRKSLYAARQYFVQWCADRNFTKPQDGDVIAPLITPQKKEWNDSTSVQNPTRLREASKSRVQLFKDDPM

| Compound | Ki (Homo sapiens SAMHD1 [1]) [nM] | Mode of inhibition (Homo sapiens SAMHD1 [2]; double-reciprocal Lineweaver-Burk plot, varied dTTP) | Kis (global inhibition constant, competitive fit) (Homo sapiens SAMHD1 [2]; varied dTTP and dGPNPP (up to 4 μM), global fit) [nM] | Km (Homo sapiens SAMHD1 [3]) [µM] |
| --- | --- | --- | --- | --- |
| Nc1ccn([C@H]2C[C@H](O)[C@@H](COP(=O)(O)NP(=O)(O)OP(=O)(O)O)O2)c(=O)n1 [dCPNPP, 2'-Deoxycytidine-5'-[(α,β)-imido]triphosphate] | 67 ± 8 | – | – | – |
| Nc1nc2c(ncn2[C@H]2C[C@H](O)[C@@H](COP(=O)(O)NP(=O)(O)OP(=O)(O)O)O2)c(=O)[nH]1 [dGPNPP, 2'-Deoxyguanosine-5'-[(α,β)-imido]triphosphate] | 25 ± 7 | competitive inhibition | 53 ± 7.0 | – |
| Cc1cn([C@H]2C[C@H](O)[C@@H](COP(=O)(O)OP(=O)(O)OP(=O)(O)O)O2)c(=O)[nH]c1=O [dTTP, 2’-Deoxythymidine-5’-triphosphate] | – | – | – | 102 ± 9.4 |
